The source of these data is ChEMBL document CHEMBL1125203, “The synthesis and antiviral activity of some 4'-thio-2'-deoxy nucleoside analogues” (J Med Chem, 1991).

Values after ≈ are worked out from the molar mass of the structure shown. Where only a bound is given, the exact number is not on record here.

Series [1] has as its system MT4. The series is described as follows: Minimum inhibitory concentration required to reduce cytopathogenicity of human immunodeficiency virus-1 (HIV-1) in MT-4 cells by 50%; No activity below ID50 observed. It counts as functional, cell-based.
Series [2] in a line: Half life was measured in mice. It counts as ADME, organism-based. Particulars: mouse, in vivo.
Series [3] concerns Vero. The series is described as follows: Minimum inhibitory concentration required to reduce cytopathogenicity of Herpes Virus-2 (HSV-2) in vero cells by 50%. It counts as functional. Particulars: Chlorocebus sabaeus. The essentials:
(§1)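 Plaque reduction: confluent monolayers (HSV-2 in Vero, HSV-1 in MRC-5) infected and overlaid with nutrient agarose holding doubling drug dilutions. Plaques counted after 5 days as % of control, plotted against log concentration, and IC50 read from the plot.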

Series [4] can be described thus: Maximum plasma level was measured in mice. It counts as ADME, organism-based. Particulars: mouse, read-out: Max plasma level.
Series [5] concerns MRC5. Kind of series: Minimum inhibitory concentration required to reduce cytopathogenicity of Varicella Zoster Virus (VZV) in MRC-5 cells by 50%. It counts as functional. The following applies: Homo sapiens.
The subject of a further series is Mus musculus. Kind of series: Toxicity of compound was measured after ip administration to mice. It counts as organism-based. The following applies: in vivo.
For series [6], the system named is MRC5. Kind of series: Minimum inhibitory concentration required to reduce cytopathogenicity of Herpes Virus-1 (HSV-1) in MRC -5 cells by 50%. It counts as functional. The following applies: Homo sapiens. The essentials:
as §1

For series [7], the system named is MT4. The series is described as follows: Inhibitory dose required to reduce the viability of MT-4 cells by 50%. It counts as functional, Homo sapiens. The essentials:
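Mock-infected MT-4 cells on the same plate as the HIV test, drug at 100, 10, 1 and 0.1 µM, triplicate wells. Growth inhibition assessed after 5 days by MTT uptake into viable cells, acidified propan-2-ol extraction and spectrophotometric reading.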

Series [8] has as its system MRC5. The series is described as follows: Minimum inhibitory concentration required to reduce cytopathogenicity of cytomegalovirus (CMV) in MRC-5 cells by 50%. It counts as functional. The following applies: Homo sapiens. The method, boiled down: (§2)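 MRC-5 monolayers in 24-well panels, infected after 24 h and overlaid with 0.5% indubiose A37 medium containing drug at 10 and 100 µM. After 5 days, giant cells (plaques) stained with methylene blue and examined microscopically.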

Series [9] has as its system Vero. Kind of series: Inhibitory dose required to reduce the viability of vero cells by 50%. It counts as functional, Chlorocebus sabaeus.
Series [10] has as its system MRC5. The series is described as follows: Minimum inhibitory concentration required to reduce cytopathogenicity of Cytomegalovirus Virus (CMV) in MRC-5 cells by 50%. It counts as functional. Particulars: Homo sapiens. The essentials: as §2

On to `Cc1cn([C@H]2C[C@H](O)[C@@H](CO)S2)c(=O)[nH]c1=O` [4'-THIOTHYMIDINE], for which the MIC50 entry is “No activity” in the series on MT4 [1]; 2.3 µM (≈ 0.594 µg/mL) against Vero [3]; 10 µM (≈ 2.58 µg/mL) in the series with MRC5 [5]; 0.37 µM (≈ 0.0956 µg/mL) with MRC5 [6]; 0.98 µM (≈ 0.253 µg/mL) in the series on MRC5 [8]. Moreover, the half-life in series [2] is 1 h. Besides, the Cmax in [4] is > 35 µM. Further, the Toxicity in the series with Mus musculus was > 40 mg/kg. In addition, the ID50 in the series on MT4 [7] came to 1 µM; in the series on Vero [9], 7.1 µM.

In the case of `O=c1[nH]c(=O)n([C@H]2C[C@H](O)[C@@H](CO)O2)cc1/C=C/Br` [BRIVUDINE], the MIC50 is 12 µM (≈ 4 µg/mL) with Vero [3], 0.02 µM (≈ 0.00666 µg/mL) in the series with MRC5 [5], 0.03 µM (≈ 0.00999 µg/mL) against MRC5 [6] and > 100 µM in the series on MRC5 [10]. For the same compound, the ID50 with Vero [9] was > 500 µM.

Turning to `O=c1[nH]c(=O)n([C@H]2C[C@H](O)[C@@H](CO)S2)cc1/C=C/Br`, the MIC50 result in the series on MT4 [1] was “No activity”; in the series on Vero [3] it was 10 µM (≈ 3.49 µg/mL); with MRC5 [5] it was 0.08 µM (≈ 0.0279 µg/mL); against MRC5 [6], 0.6 µM (≈ 0.21 µg/mL). Further, in series [2], the half-life was 2 h. The Cmax in series [4] is > 50 µM. In the series with Mus musculus, the Toxicity is > 40 mg/kg. Also, the ID50 in the series with MT4 [7] and in the series on Vero [9] was > 500 µM in each case.

In the case of `Cc1cn([C@@H]2C[C@H](O)[C@@H](CO)S2)c(=O)[nH]c1=O`, the MIC50 in the series on Vero [3] and against MRC5 [6] was > 100 µM in each case. The ID50 with MT4 [7] and in the series with Vero [9] was > 100 µM throughout.

Take `O=c1[nH]c(=O)n([C@@H]2C[C@H](O)[C@@H](CO)S2)cc1/C=C/Br`: the MIC50 with Vero [3] and in the series with MRC5 [6] was > 500 µM in each case. Besides, the ID50 in the series with MT4 [7] is > 500 µM.

`Cc1cn(C2CC(N=[N+]=[N-])C(CO)S2)c(=O)[nH]c1=O` (stereo not given): the figures for the MIC50 result in the series on MT4 [1], with Vero [3] and in the series with MRC5 [6] were “No activity”, > 100 µM and > 100 µM, respectively. Besides, the ID50 in the series on MT4 [7] and in the series on Vero [9] was > 100 µM throughout.

For the compound `Nc1nc2c(ncn2COCCO)c(=O)[nH]1` [ACYCLOVIR], the MIC50 against Vero [3] is 1.8 µM (≈ 0.405 µg/mL); in the series on MRC5 [6], 1.3 µM (≈ 0.293 µg/mL); with MRC5 [10] it was 100 µM (≈ 22.5 µg/mL). Besides, in the series on Vero [9], the ID50 is > 500 µM.
